Values after ≈ are worked out from the molar mass of the structure shown.
Assays:
Type in all cases: functional
Pythium aphanidermatum = assay: Antifungal activity against Pythium aphanidermatum after 72 to 96 hrs by agar cup method
How it was run: (§1)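 Agar cup assay on potato dextrose agar. Plates were spread with 0.5 mL of a one-week-old fungal spore suspension, and 6 mm cups were bored into the agar. Different concentrations of compound in acetone were added to the cups. Acetone and clotrimazole served as controls. Plates were held at room temperature for 72–96 h.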

Fusarium oxysporum = assay: Antifungal activity against Fusarium oxysporum after 72 to 96 hrs by agar cup method; how it was run: as §1
[1] = tested on: Chromobacterium violaceum; assay: Antibacterial activity against Chromobacterium violaceum MTCC 2656 after 24 hrs by broth dilution method; conditions: MTCC 2656, 24 h
How it was run: (§2)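 Broth dilution MIC in autoclaved nutrient broth tubes. Test compound was dissolved in acetone, and 100 mg/mL (so in the source) was added to the first tube, then serially diluted across the tubes.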

Rattus norvegicus [2] = assay: Analgesic activity in Albino rat assessed as reaction time at 10 mg/kg, po after 2 hrs by Hot plate test
How it was run: (§3)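 Hot plate test of central analgesia in rats, six per group, with a vehicle control group and an Indomethacin group (10 mg/kg po). Test compounds were given orally at 10 mg/kg. Reaction time was read at 0, 1 and 2 h. Values are the mean of six, ± S.E., also expressed as % increase over basal. Statistics used ANOVA/LSD; Dunnett's test vs control (P < 0.05).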

Alternaria solani = assay: Antifungal activity against Alternaria solani after 72 to 96 hrs by agar cup method; how it was run: as §1
Colletotrichum truncatum = assay: Antifungal activity against Colletotrichum capsici after 72 to 96 hrs by agar cup method; how it was run: as §1
Staphylococcus aureus = assay: Antibacterial activity against Staphylococcus aureus MTCC 96 after 24 hrs by broth dilution method; conditions: MTCC 96, 24 h; how it was run: as §2
Rattus norvegicus [3] = assay: Analgesic activity in Albino rat assessed as reaction time at 10 mg/kg, po after 1 hr by Hot plate test; how it was run: as §3
[4] = Antifungal activity against Verticillium dahliae after 72 to 96 hrs by agar cup method; how it was run: as §1
Bacillus subtilis = assay: Antibacterial activity against Bacillus subtilis MTCC 441 after 24 hrs by broth dilution method; conditions: MTCC 441, 24 h; how it was run: as §2
[5] = tested on: Lysinibacillus sphaericus; assay: Antibacterial activity against Bacillus sphaericus MTCC 511 after 24 hrs by broth dilution method; conditions: MTCC 511, 24 h; how it was run: as §2
Pseudomonas aeruginosa = assay: Antibacterial activity against Pseudomonas aeruginosa MTCC 741 after 24 hrs by broth dilution method; conditions: MTCC 741, 24 h; how it was run: as §2
Rhizoctonia solani = assay: Antifungal activity against Rhizoctonia solani after 72 to 96 hrs by agar cup method; how it was run: as §1
Klebsiella aerogenes = assay: Antibacterial activity against Klebsiella aerogenes MTCC 39 after 24 hrs by broth dilution method; conditions: MTCC 39, 24 h; how it was run: as §2

Compound | MIC (Pythium aphanidermatum) | MIC (Fusarium oxysporum) | MIC [1] | Time (Rattus norvegicus [2]) | MIC (Alternaria solani) | MIC (Colletotrichum truncatum) | MIC (Staphylococcus aureus) | Time (Rattus norvegicus [3]) | MIC [4] | MIC (Bacillus subtilis) | MIC [5] | MIC (Pseudomonas aeruginosa) | MIC (Rhizoctonia solani) | MIC (Klebsiella aerogenes)
Cc1ccc(/C=C/c2onc(C)c2-n2c(C)nc3nc4ccc(Cl)cc4cc3c2=O)cc1 | 10 µg/mL (≈ 22.6 µM) | 10 µg/mL (≈ 22.6 µM) | 12 µg/mL (≈ 27.1 µM) | 22.3 s | 13 µg/mL (≈ 29.4 µM) | 14 µg/mL (≈ 31.6 µM) | 10 µg/mL (≈ 22.6 µM) | 20.8 s | 11 µg/mL (≈ 24.8 µM) | 12 µg/mL (≈ 27.1 µM) | 11 µg/mL (≈ 24.8 µM) | 10 µg/mL (≈ 22.6 µM) | 12 µg/mL (≈ 27.1 µM) | 14 µg/mL (≈ 31.6 µM)
COc1ccc(/C=C/c2onc(C)c2-n2c(C)nc3nc4ccc(Cl)cc4cc3c2=O)cc1 | 17 µg/mL (≈ 37 µM) | 11 µg/mL (≈ 24 µM) | 14 µg/mL (≈ 30.5 µM) | 22.6 s | 12 µg/mL (≈ 26.1 µM) | 16 µg/mL (≈ 34.9 µM) | 13 µg/mL (≈ 28.3 µM) | 25.1 s | 13 µg/mL (≈ 28.3 µM) | 12 µg/mL (≈ 26.1 µM) | 10 µg/mL (≈ 21.8 µM) | 14 µg/mL (≈ 30.5 µM) | 14 µg/mL (≈ 30.5 µM) | 11 µg/mL (≈ 24 µM)
Cc1noc(/C=C/c2ccccc2)c1-n1c(C)nc2nc3ccccc3cc2c1=O | 18 µg/mL (≈ 45.6 µM) | 16 µg/mL (≈ 40.6 µM) | 20 µg/mL (≈ 50.7 µM) | 16.5 s | 10 µg/mL (≈ 25.4 µM) | 15 µg/mL (≈ 38 µM) | 20 µg/mL (≈ 50.7 µM) | 14.8 s | 14 µg/mL (≈ 35.5 µM) | 20 µg/mL (≈ 50.7 µM) | 22 µg/mL (≈ 55.8 µM) | 24 µg/mL (≈ 60.8 µM) | 12 µg/mL (≈ 30.4 µM) | 20 µg/mL (≈ 50.7 µM)
Cc1noc(/C=C/c2ccccc2)c1-n1c(C)nc2nc3ccc(Cl)cc3cc2c1=O | 15 µg/mL (≈ 35 µM) | 8 µg/mL (≈ 18.7 µM) | 5 µg/mL (≈ 11.7 µM) | 21.5 s | 10 µg/mL (≈ 23.3 µM) | 11 µg/mL (≈ 25.6 µM) | 9 µg/mL (≈ 21 µM) | 21.2 s | 9 µg/mL (≈ 21 µM) | 8 µg/mL (≈ 18.7 µM) | 16 µg/mL (≈ 37.3 µM) | 10 µg/mL (≈ 23.3 µM) | 11 µg/mL (≈ 25.6 µM) | 7 µg/mL (≈ 16.3 µM)
O=C(O)c1cn(C2CC2)c2cc(N3CCNCC3)c(F)cc2c1=O [CIPROFLOXACIN] | – | – | 20 µg/mL (≈ 60.4 µM) | – | – | – | 28 µg/mL (≈ 84.5 µM) | – | – | 20 µg/mL (≈ 60.4 µM) | 24 µg/mL (≈ 72.4 µM) | – | – | 22 µg/mL (≈ 66.4 µM)
Cc1ccc(/C=C/c2onc(C)c2-n2c(C)nc3nc4ccccc4cc3c2=O)cc1 | 15 µg/mL (≈ 36.7 µM) | 12 µg/mL (≈ 29.4 µM) | 15 µg/mL (≈ 36.7 µM) | 21.1 s | 10 µg/mL (≈ 24.5 µM) | 18 µg/mL (≈ 44.1 µM) | 25 µg/mL (≈ 61.2 µM) | 21.3 s | 12 µg/mL (≈ 29.4 µM) | 19 µg/mL (≈ 46.5 µM) | 23 µg/mL (≈ 56.3 µM) | 23 µg/mL (≈ 56.3 µM) | 14 µg/mL (≈ 34.3 µM) | 18 µg/mL (≈ 44.1 µM)
COc1ccc(/C=C/c2onc(C)c2-n2c(C)nc3nc4ccccc4cc3c2=O)cc1 | 18 µg/mL (≈ 42.4 µM) | 10 µg/mL (≈ 23.6 µM) | 16 µg/mL (≈ 37.7 µM) | 21.4 s | 16 µg/mL (≈ 37.7 µM) | 16 µg/mL (≈ 37.7 µM) | 25 µg/mL (≈ 58.9 µM) | 21.7 s | 14 µg/mL (≈ 33 µM) | 18 µg/mL (≈ 42.4 µM) | 22 µg/mL (≈ 51.8 µM) | 22 µg/mL (≈ 51.8 µM) | 14 µg/mL (≈ 33 µM) | 20 µg/mL (≈ 47.1 µM)
Cc1noc(/C=C/c2ccccc2)c1N1CN=C2Oc3c(Br)cc(Br)cc3C=C2C1=O | 8 µg/mL (≈ 14.8 µM) | 9 µg/mL (≈ 16.6 µM) | 8 µg/mL (≈ 14.8 µM) | 23.4 s | 7 µg/mL (≈ 12.9 µM) | 10 µg/mL (≈ 18.5 µM) | 8 µg/mL (≈ 14.8 µM) | 23.3 s | 8 µg/mL (≈ 14.8 µM) | 9 µg/mL (≈ 16.6 µM) | 7 µg/mL (≈ 12.9 µM) | 6 µg/mL (≈ 11.1 µM) | 6 µg/mL (≈ 11.1 µM) | 5 µg/mL (≈ 9.24 µM)
Cc1noc(/C=C/c2ccccc2)c1N1CN=C2Oc3ccccc3C=C2C1=O | 18 µg/mL (≈ 46.9 µM) | 16 µg/mL (≈ 41.7 µM) | 18 µg/mL (≈ 46.9 µM) | 15.7 s | 20 µg/mL (≈ 52.2 µM) | 20 µg/mL (≈ 52.2 µM) | 16 µg/mL (≈ 41.7 µM) | 17.7 s | 18 µg/mL (≈ 46.9 µM) | 18 µg/mL (≈ 46.9 µM) | 12 µg/mL (≈ 31.3 µM) | 14 µg/mL (≈ 36.5 µM) | 12 µg/mL (≈ 31.3 µM) | 18 µg/mL (≈ 46.9 µM)
Cc1ccc(/C=C/c2onc(C)c2N2CN=C3Oc4ccc(Cl)cc4C=C3C2=O)cc1 | 9 µg/mL (≈ 20.8 µM) | 9 µg/mL (≈ 20.8 µM) | 18 µg/mL (≈ 41.7 µM) | 24.7 s | 8 µg/mL (≈ 18.5 µM) | 12 µg/mL (≈ 27.8 µM) | 15 µg/mL (≈ 34.7 µM) | 19.1 s | 10 µg/mL (≈ 23.2 µM) | 14 µg/mL (≈ 32.4 µM) | 16 µg/mL (≈ 37 µM) | 11 µg/mL (≈ 25.5 µM) | 11 µg/mL (≈ 25.5 µM) | 18 µg/mL (≈ 41.7 µM)
Cc1noc(/C=C/c2ccccc2)c1N1CN=C2Oc3c(Cl)cc(Cl)cc3C=C2C1=O | 22 µg/mL (≈ 48.6 µM) | 16 µg/mL (≈ 35.4 µM) | 16 µg/mL (≈ 35.4 µM) | 21.9 s | 14 µg/mL (≈ 31 µM) | 16 µg/mL (≈ 35.4 µM) | 16 µg/mL (≈ 35.4 µM) | 28.3 s | 18 µg/mL (≈ 39.8 µM) | 15 µg/mL (≈ 33.2 µM) | 14 µg/mL (≈ 31 µM) | 15 µg/mL (≈ 33.2 µM) | 15 µg/mL (≈ 33.2 µM) | 17 µg/mL (≈ 37.6 µM)
Cc1ccc2c(c1)C=C1C(=O)N(c3c(C)noc3/C=C/c3ccccc3)CN=C1O2 | 22 µg/mL (≈ 55.4 µM) | 20 µg/mL (≈ 50.3 µM) | 18 µg/mL (≈ 45.3 µM) | 21.5 s | 20 µg/mL (≈ 50.3 µM) | 18 µg/mL (≈ 45.3 µM) | 16 µg/mL (≈ 40.3 µM) | 21.2 s | 22 µg/mL (≈ 55.4 µM) | 15 µg/mL (≈ 37.7 µM) | 18 µg/mL (≈ 45.3 µM) | 12 µg/mL (≈ 30.2 µM) | 24 µg/mL (≈ 60.4 µM) | 15 µg/mL (≈ 37.7 µM)
COc1ccc2c(c1)C=C1C(=O)N(c3c(C)noc3/C=C/c3ccccc3)CN=C1O2 | 23 µg/mL (≈ 55.6 µM) | 12 µg/mL (≈ 29 µM) | 18 µg/mL (≈ 43.5 µM) | 13.4 s | 18 µg/mL (≈ 43.5 µM) | 17 µg/mL (≈ 41.1 µM) | 22 µg/mL (≈ 53.2 µM) | 21.3 s | 20 µg/mL (≈ 48.4 µM) | 18 µg/mL (≈ 43.5 µM) | 12 µg/mL (≈ 29 µM) | 24 µg/mL (≈ 58.1 µM) | 12 µg/mL (≈ 29 µM) | 17 µg/mL (≈ 41.1 µM)
COc1ccc(/C=C/c2onc(C)c2N2CN=C3Oc4ccc(Br)cc4C=C3C2=O)cc1 | 20 µg/mL (≈ 40.6 µM) | 18 µg/mL (≈ 36.6 µM) | 10 µg/mL (≈ 20.3 µM) | 22.6 s | 12 µg/mL (≈ 24.4 µM) | 12 µg/mL (≈ 24.4 µM) | 8 µg/mL (≈ 16.2 µM) | 18.8 s | 14 µg/mL (≈ 28.4 µM) | 12 µg/mL (≈ 24.4 µM) | 10 µg/mL (≈ 20.3 µM) | 15 µg/mL (≈ 30.5 µM) | 14 µg/mL (≈ 28.4 µM) | 13 µg/mL (≈ 26.4 µM)
COc1ccc2c(c1)c(CC(=O)O)c(C)n2C(=O)c1ccc(Cl)cc1 [INDOMETHACIN] | – | – | – | 22.4 s | – | – | – | 21.8 s | – | – | – | – | – | –
Clc1ccccc1C(c1ccccc1)(c1ccccc1)n1ccnc1 [CLOTRIMAZOLE] | 30 µg/mL (≈ 87 µM) | 28 µg/mL (≈ 81.2 µM) | – | – | 22 µg/mL (≈ 63.8 µM) | 20 µg/mL (≈ 58 µM) | – | – | 26 µg/mL (≈ 75.4 µM) | – | – | – | 25 µg/mL (≈ 72.5 µM) | –

Reference: ChEMBL document CHEMBL2062467, “Design, synthesis, antimicrobial, anti-inflammatory and analgesic activity of novel isoxazolyl pyrimido[4,5-b]quinolines and isoxazolyl chromeno[2,3-d]pyrimidin-4-ones” (2012)
